Bioassay records: PubChem, Sanford-Burnham Center for Chemical Genomics
SENP8 block-1: SENP8 (human) protease inhibition; inhibition, % at 20 µM; recombinant SENP8, Nedd8 substrate fluorescence; AID 602440; Q96LD8; actives 0.64% (n = 360,000); in the data active means inhibition mostly above about 40%, no sharp cut-off; inactive means mostly below about 27%
SENP7 inh: inhibitors of human SENP7 protease | Q9BQF6 | recombinant SENP7, Z-RLRGG-aminoluciferin luminescence, 40 min | inhibition, % at 5 µM | actives 1.5% (n = 330,000);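 active means inhibition above about 50% at the single test dose, limit read from the data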;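 further: plate controls were DMSO with enzyme for no effect and no enzyme buffer wells for full effect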
NRP1-CendR mod: alters CendR peptide binding to human NRP-1; actives 0.85% (n = 360,000); FAM-RPARPAR peptide binding to NRP-1, fluorescence polarization; AID 602438; inhibition, % at 25 µM; O14786;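 active means inhibition or corrected inhibition above about 18%, plus a signal ratio from 0.5 to 1.5, limit read from the data, passing the limit was not always enough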
SENP8 block-2: blocks the human protease SENP8; Q96LD8; purified SENP8, Z-RLRGG-aminoluciferin cleavage, luminescence; inhibition, % at 10 µM; actives 1.2% (n = 330,000); in the data active means inhibition above about 50%
SENP6 inh: blocks the human protease SENP6 | Q9GZR1 | Recombinant SENP6 catalytic domain, aminoluciferin luminescence | inhibition, % at 10 µM | actives 1.8% (n = 330,000);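 active means inhibition above about 50% at the single tested dose, limit read from the data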;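 further: plate controls were DMSO wells with enzyme for no effect and DMSO wells lacking enzyme for full effect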
Target sequence (Q9GZR1 628-1112 limits assumed): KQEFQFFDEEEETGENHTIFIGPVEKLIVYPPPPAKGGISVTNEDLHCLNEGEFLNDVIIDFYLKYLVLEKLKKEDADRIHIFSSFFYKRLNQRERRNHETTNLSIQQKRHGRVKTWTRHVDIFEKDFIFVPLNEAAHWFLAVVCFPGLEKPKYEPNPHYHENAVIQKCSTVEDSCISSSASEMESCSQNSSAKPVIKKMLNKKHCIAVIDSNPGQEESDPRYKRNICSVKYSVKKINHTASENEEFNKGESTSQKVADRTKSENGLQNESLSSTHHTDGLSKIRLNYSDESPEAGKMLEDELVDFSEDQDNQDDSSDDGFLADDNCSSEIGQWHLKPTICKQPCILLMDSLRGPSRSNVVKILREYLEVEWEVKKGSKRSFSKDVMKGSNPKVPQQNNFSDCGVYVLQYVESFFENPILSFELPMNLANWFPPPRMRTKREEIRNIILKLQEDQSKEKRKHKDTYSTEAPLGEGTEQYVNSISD
SENP1 inh: SENP1 (human) catalytic domain inhibition; actives 0.21% (n = 360,000); Q9P0U3; AID 624204; inhibition, % at 10 µM; recombinant SENP1 catalytic domain, CyPet-SUMO1-YPet FRET cleavage;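 active means inhibition at least 30% at 10 µM, raw YFP signal under a set limit, fluorescence ratio 0.5 to 1.5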;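 further: 0% = enzyme with DMSO and 100% = no enzyme wells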
Target sequence (Q9P0U3 419-644 limits assumed): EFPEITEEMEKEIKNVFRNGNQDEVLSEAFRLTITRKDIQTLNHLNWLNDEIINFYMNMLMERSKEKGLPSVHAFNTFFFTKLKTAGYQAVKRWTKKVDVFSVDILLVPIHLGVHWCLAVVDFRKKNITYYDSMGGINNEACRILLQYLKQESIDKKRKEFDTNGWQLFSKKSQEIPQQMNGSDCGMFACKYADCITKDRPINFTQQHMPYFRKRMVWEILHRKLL
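Assay system – human recombinant His6-tagged SENP1 catalytic domain enzyme · Input – SENP1 enzyme, 20 pM final · Buffer or medium – Tris pH 8 buffer plus EDTA, NaCl, BME, BSA, NP40, catalase · Schedule – 50 min reaction at room temperature · Technique – FRET read of cyan and yellow fluorescence · Control set – no-enzyme wells low, DMSO-plus-enzyme wells high control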
SENP8 confirm: confirmation of human SENP8 protease inhibitors | inhibition, % at 12.5 µM | shares compounds with SENP7 inh | Recombinant SENP8, Z-RLRGG-aminoluciferin luminescence, 60 min | actives 40% (n = 6,200);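 active means mean inhibition across replicates above about 50%, limit read from the data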
SENP6 confirm: human SENP6 inhibition, confirmed | actives 58% (n = 6,200) | inhibition, % at 12.5 µM | shares compounds with SENP7 inh | recombinant SENP6, Z-RLRGG-aminoluciferin luminescence
SENP7 confirm: confirmation of human SENP7 protease inhibitors; shares compounds with SENP7 inh; recombinant SENP7, Z-RLRGG-aminoluciferin luminescence, 40 min; inhibition, % at 12.5 µM; actives 69% (n = 6,200)
Casp3 SENP sel: caspase-3 inhibition (SENP selectivity assay); purified caspase-3, Z-DEVD-aminoluciferin luminescence, 60 min; actives 60% (n = 6,200); inhibition, % at 12.5 µM; shares compounds with SENP7 inh; AID 488918;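 active means mean inhibition above about 50%, limit read from the data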;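 further: plate controls were enzyme with DMSO for no effect and wells without caspase-3 for full effect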
Luc interf: luminescence interference (SENP counter-screen); inhibition, % at 12.5 µM; actives 39% (n = 6,200); AID 488919; Pre-incubated SENP8/Z-RLRGG-aminoluciferin, luciferase luminescence interference; shares compounds with SENP7 inh;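 active means mean inhibition above about 50% when retested at one dose, limit read from the data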;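 further: plate controls were DMSO wells with completed reaction for no effect and substrate without enzyme for full effect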
An asterisk follows results filed as active; i = inactive; nt = not tested or not shown. A selection: hits, their analogues and other compounds. The true share with any hit is near 3.3%.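 How the source made its calls, unless noted: active means mean inhibition above about 50% in the one-dose retest (limit read from the data); inactive means the rest.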

SMILES	SENP8 block-1	SENP7 inh	NRP1-CendR mod	SENP8 block-2	SENP6 inh	SENP1 inh	SENP8 confirm	SENP6 confirm	SENP7 confirm	Casp3 SENP sel	Luc interf
O=C1/C(=C\c2ccco2)NC(=S)N1c1ccccc1	0.0	-11.4	-66.5	-8.6	-8.9	21.2	nt	nt	nt	nt	nt
CC(=O)NCCN=C(C)c1sc2ccccc2c1O	-27.2	14.3	-2.7	4.1	6.7	-149.0	nt	nt	nt	nt	nt
COCCN1Cc2c(sc(C)c2C)N(C(=O)c2ccccc2)C1	-246.5	4.8	-13.5	29.1	51.4*	-47.6	4.2	1.2	31.8	30.1	48.7
O=C(c1ccccc1)c1ccc2c(c1)OCCCO2	0.7	62.0*	2.7	28.2	43.5	-3.1	28.1	34.1	74.7*	53.8*	55.0*
Cc1[nH]n(C(N)=S)c(=O)c1N=Nc1cccc([N+](=O)[O-])c1C	38.6	71.4*	3.8	87.7*	95.6*	3.0	95.9*	95.3*	101.8*	92.2*	88.0*
Cn1cc(-c2csc(C(O)c3ccc(F)cc3)n2)cn1 (stereo unspecified)	9.7	nt	-0.6	nt	nt	-2.2	nt	nt	nt	nt	nt
Cc1c(C)c2ccc(OCC(=O)Nc3ccccn3)c(C)c2oc1=O	-260.0	100.5*	-1.5	92.2*	97.6*	0.0	58.6*	88.5*	38.9	92.6*	19.9
S=C1c2ccccc2CN1c1ccccc1	17.9	2.0	0.6	-7.9	5.1	0.9	nt	nt	nt	nt	nt
COc1ccc(C(OC(=O)c2ccco2)C(=O)NC(C)(C)C)cc1OC (stereo unspecified)	22.6	nt	6.4	nt	nt	-0.2	nt	nt	nt	nt	nt
CN=C1S/C(=C\c2ccc(N3CCOCC3)cc2C)C(=O)N1C	-55.9	5.6	-25.1	-1.4	6.5	-33.5	nt	nt	nt	nt	nt
O=C(NC1CCCCC1)C(c1ccc(C(F)(F)F)cc1)n1c(=O)c(-c2ccco2)nc2ccccc21 (stereo unspecified)	-422.8	nt	-15.0	nt	nt	-39.7	nt	nt	nt	nt	nt
C=CCN(CC=C)Cc1cc(=O)oc2ccccc12	28.5	nt	-0.6	nt	nt	-0.1	nt	nt	nt	nt	nt
O=C(Nc1ccncc1)c1cc2ccccc2cc1O	-5.9	93.4*	1.5	95.8*	99.2*	-14.3	84.6*	99.0*	102.5*	97.3*	45.4
COCCN1C[C@@H](CO)O[C@@H](n2cnc3c(NC4CCCC4)ncnc32)C1	11.7	nt	4.3	nt	nt	0.5	nt	nt	nt	nt	nt
COc1ccc(-c2nnc(-c3cc4ccccc4oc3=O)o2)cc1	-349.2	3.3	13.6	-7.5	-7.0	-71.3	nt	nt	nt	nt	nt
CCNC(=O)C1(C)CCN(Cc2ccccc2-c2ccccc2)C1 (stereo unspecified)	12.8	nt	-7.3	nt	nt	-1.5	nt	nt	nt	nt	nt
CC1=NN(c2ccccc2)C(=O)/C1=C/N(C)C	19.5	9.1	3.0	-4.4	4.5	2.5	nt	nt	nt	nt	nt
Cc1cc(NC(=O)c2ccc3c(c2)OCO3)ccc1NC(=O)c1ccco1	20.9	92.0*	-2.1	91.1*	91.2*	-0.1	8.1	89.9*	100.0*	95.6*	89.6*
Cc1occc1C(=O)N/N=C/c1cccs1	5.7	83.0*	4.6	62.2*	66.8*	2.8	72.4*	72.1*	91.0*	91.4*	74.0*
COc1ccc(/C=C/C(=O)NCC(=O)N/N=C/c2cc(Br)ccc2OC)cc1	4.4	84.1*	4.2	-2.9	-5.9	1.3	3.1	-0.1	-0.9	-1.5	-1.6
Nc1c(N2CCCC2)cc(Cl)c2nonc12	13.4	49.5	13.8	83.4*	91.4*	60.8*	45.8	85.6*	74.5*	10.6	1.7
O=C(Nc1ccsc1C(=O)O)c1cccc(C(F)(F)F)c1	7.2	42.8	1.1	68.8*	74.8*	2.7	82.1*	82.2*	92.0*	80.0*	82.6*
O=C1CCC(=O)c2ccc3c4c(ccc1c24)CC3	-453.7	nt	5.1	nt	nt	-7.0	nt	nt	nt	nt	nt
Cc1cccc(C(CC(=O)NCc2ccco2)c2ccccc2)c1O (stereo unspecified)	14.3	0.3	3.0	-0.7	-16.8	0.9	nt	nt	nt	nt	nt
NC(Cc1ccc(C(F)(F)F)cc1)c1csc(Nc2ccc(C(=O)c3ccccc3)cc2)n1 (stereo unspecified)	-430.6	nt	-2.7	nt	nt	-5.6	nt	nt	nt	nt	nt
SMILES	SENP8 block-1	SENP7 inh	NRP1-CendR mod	SENP8 block-2	SENP6 inh	SENP1 inh	SENP8 confirm	SENP6 confirm	SENP7 confirm	Casp3 SENP sel	Luc interf
Cc1ccccc1-c1nc2sc(C)c(C)c2c(=O)o1	20.7	83.2*	-8.3	60.8*	77.2*	2.3	37.6	39.2	35.1	47.8	13.3
CC1=NN(c2ccc([N+](=O)[O-])cc2)C(=O)/C1=C\N(C)C	42.6*	95.3*	-5.4	93.1*	96.9*	2.5	95.6*	95.0*	101.8*	98.3*	95.5*
O=C(COc1ccc2c(c1)OCO2)Nc1nccs1	7.9	95.1*	7.7	89.6*	95.7*	-0.7	94.7*	94.9*	101.6*	97.2*	93.3*
O=C(NCCN1CCC(n2c(=O)[nH]c3ccccc32)CC1)c1cccc(F)c1	29.8	nt	7.9	nt	nt	1.0	nt	nt	nt	nt	nt
CCOc1ccc2nc(NC(=O)c3cnccn3)sc2c1	27.2	73.9*	-6.3	19.9	23.7	0.4	16.1	14.4	23.9	51.9*	14.4
CCc1ccc2oc(-c3ccc(OC)cc3)cc(=Nc3cccc(C(=O)O)c3)c2c1	-436.9	96.9*	-9.3	85.8*	-1.0	0.6	82.7*	84.7*	95.0*	79.4*	63.0*
COc1ccc2nc(NC(=O)CSc3cn[nH]n3)sc2c1	-4.6	6.8	3.5	11.0	50.2*	0.1	31.0	27.5	65.1*	62.0*	59.5*
O=C(Nc1ccccc1Cl)C(=O)c1cn(CC(=O)N2CCOCC2)c2ccccc12	-22.8	74.2*	13.3	30.5	43.5	-0.4	17.2	15.8	23.7	18.0	7.3
Cc1coc(C)c1C(=O)Nc1ccc2ccccc2c1	-1.8	48.9	17.4	26.7	65.8*	-0.3	49.3	45.0	79.4*	52.4*	60.0*
Cc1cc(C)cc(NC(=O)Nc2ccc(N3CCCCC3)cc2)c1	23.7	81.8*	-18.0	79.7*	81.3*	3.0	16.1	20.4	42.0	33.4	20.5
C=CCOC(=O)Nc1nc(CCNC(=O)OCc2ccccc2)c(C(=O)O)s1	26.4	nt	-24.1	nt	nt	-0.1	nt	nt	nt	nt	nt
Nc1ccc(N=Nc2ccccc2O)c(N)c1	39.9	79.3*	9.9	69.9*	82.9*	5.7	76.8*	80.7*	94.7*	57.0*	82.2*
